Measurements reported in ChEMBL document CHEMBL3616436, “Synthesis, cytotoxicity and antimicrobial activity of thiourea derivatives incorporating 3-(trifluoromethyl)phenyl moiety” (Eur J Med Chem, 2015).
≈ marks a conversion by molar mass, not a printed value.

Columns and labels:
[1] = system: Staphylococcus aureus; test: Antimicrobial activity against Staphylococcus aureus NCTC 4163 after 18 hrs by twofold serial microdilution method; type: functional; details: NCTC 4163, 18 h
[2] = system: Staphylococcus aureus; test: Antimicrobial activity against hospital methicillin-resistant Staphylococcus aureus 522/11 after 18 hrs by twofold serial microdilution method; type: functional; details: 522/11, 18 h
Method in brief: (§1)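 Twofold serial microdilution in Mueller-Hinton broth. Compound stock was made in DMSO and diluted in sterile water. Tested range was 0.125–512 µg/mL. Final inoculum was 10^5 CFU/mL. Plates were incubated 18 h at 35 °C. MIC is the lowest concentration preventing visible growth.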

[3] = system: Staphylococcus aureus; test: Antimicrobial activity against hospital methicillin-resistant Staphylococcus aureus 573/11 after 18 hrs by twofold serial microdilution method; type: functional; details: 573/11, 18 h; method in brief: as §1
[4] = system: Staphylococcus epidermidis; test: Antimicrobial activity against hospital methicillin-resistant Staphylococcus epidermidis 16/04 after 18 hrs by twofold serial microdilution method; type: functional; details: 16/04, 18 h; method in brief: as §1
[5] = system: Staphylococcus epidermidis; test: Antimicrobial activity against hospital methicillin-resistant Staphylococcus epidermidis 63/04 after 18 hrs by twofold serial microdilution method; type: functional; details: 63/04, 18 h; method in brief: as §1
[6] = system: Bacillus cereus; test: Antimicrobial activity against Bacillus cereus ATCC 11778 at 400 ug after 18 hrs by disc-diffusion method; type: functional; details: ATCC 11778, 18 h, read-out: IZ
Method in brief: (§2)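 Disc diffusion on Mueller-Hinton II agar per CLSI; 9 mm paper discs loaded with 400 µg compound from DMSO solution, dried, placed on agar; growth inhibition zone diameter read after 18 h at 35°C.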

[7] = system: Staphylococcus aureus; test: Antimicrobial activity against Staphylococcus aureus ATCC 25923 after 18 hrs by twofold serial microdilution method; type: functional; details: ATCC 25923, 18 h
[8] = system: Micrococcus luteus; test: Antimicrobial activity against Micrococcus luteus ATCC 10240 at 400 ug after 18 hrs by disc-diffusion method; type: functional; details: ATCC 10240, 18 h, read-out: IZ; method in brief: as §2
[9] = system: Staphylococcus aureus; test: Antimicrobial activity against hospital methicillin-resistant Staphylococcus aureus 57/05 after 18 hrs by twofold serial microdilution method; type: functional; details: 57/05, 18 h; method in brief: as §1
[10] = system: Staphylococcus aureus; test: Antimicrobial activity against hospital methicillin-resistant Staphylococcus aureus 81/05 after 18 hrs by twofold serial microdilution method; type: functional; details: 81/05, 18 h; method in brief: as §1
[11] = system: Staphylococcus aureus; test: Antimicrobial activity against Staphylococcus aureus ATCC 29213 after 18 hrs by twofold serial microdilution method; type: functional; details: ATCC 29213, 18 h
[12] = system: Staphylococcus epidermidis; test: Antimicrobial activity against hospital methicillin-resistant Staphylococcus epidermidis 24/04 after 18 hrs by twofold serial microdilution method; type: functional; details: 24/04, 18 h; method in brief: as §1
[13] = system: Staphylococcus epidermidis; test: Antimicrobial activity against hospital methicillin-resistant Staphylococcus epidermidis 31/04 after 18 hrs by twofold serial microdilution method; type: functional; details: 31/04, 18 h; method in brief: as §1
[14] = system: Staphylococcus epidermidis; test: Antimicrobial activity against Staphylococcus epidermidis ATCC 35984 at 400 ug after 18 hrs by disc-diffusion method; type: functional; details: ATCC 35984, 18 h, read-out: IZ; method in brief: as §2
[15] = system: Staphylococcus epidermidis; test: Antimicrobial activity against hospital methicillin-resistant Staphylococcus epidermidis 76/04 after 18 hrs by twofold serial microdilution method; type: functional; details: 76/04, 18 h; method in brief: as §1
[16] = system: Staphylococcus epidermidis; test: Antimicrobial activity against Staphylococcus epidermidis ATCC 12228 after 18 hrs by twofold serial microdilution method; type: functional; details: ATCC 12228, 18 h
[17] = system: Staphylococcus aureus; test: Antimicrobial activity against Staphylococcus aureus ATCC 29213 at 400 ug after 18 hrs by disc-diffusion method; type: functional; details: ATCC 29213, 18 h, read-out: IZ; method in brief: as §2
[18] = system: Vaccinia virus; test: Antiviral activity against Human Vaccinia virus ATCC VR-1549 infected in African green monkey Vero 76 cells assessed as reduction of virus-plaque formation after 3 days by crystal violet staining; type: functional, organism-based; details: Orthopoxvirus vaccinia, ATCC VR-1549, Vero, 72 h
[19] = system: Mycobacterium tuberculosis; test: Antimycobacterial activity against drug-sensitive Mycobacterium tuberculosis Spec. 192; type: functional
Method in brief: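 Classical test-tube successive-dilution method in Youmans' modification of Proskauer and Beck liquid medium with 10% bovine serum. Inoculum came from 14-day cultures. DMSO stock was 10 mg/mL, diluted geometrically in medium. Tubes were incubated at 37 °C. Concentrations tested were 3.1, 6.2, 12.5, 25, 50 and 100 µg/ml. MIC is the minimum concentration inhibiting growth relative to compound-free tubes.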

[20] = system: Staphylococcus aureus; test: Antimicrobial activity against hospital methicillin-resistant Staphylococcus aureus 80/05 after 18 hrs by twofold serial microdilution method; type: functional; details: 80/05, 18 h; method in brief: as §1
[21] = system: Human alphaherpesvirus 1; test: Antiviral activity against Human herpesvirus 1 KOS ATCC VR-1493 infected in African green monkey Vero 76 cells assessed as reduction of virus-plaque formation after 3 days by crystal violet staining; type: functional, organism-based; details: Human alphaherpesvirus 1, KOS ATCC VR1493, Vero, 72 h
Method in brief: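 Plaque reduction: Vero-76 at 2x10^5 cells/well grown to confluent monolayers, infected 2 h at 50–100 PFU/well; after removing unadsorbed virus, overlay of D-MEM, 1% inactivated FBS, 0.75% methylcellulose with or without serial compound dilutions; 3 days at 37°C, fixed and stained with crystal violet in 50% ethanol, plaques counted; EC50 by linear regression.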

[22] = system: Human immunodeficiency virus 1; test: Antiviral activity against HIV1 3B infected in human MT4 cells assessed as protection against virus-induced cytopathogenicity by MTT assay; type: functional, organism-based; details: Human immunodeficiency virus 1, 3B
[23] = system: Mammalian orthoreovirus 1; test: Antiviral activity against Reovirus type-1 ATCC VR-214 infected in BHK cells assessed as protection against virus-induced cytopathogenicity after 3 to 4 days by MTT assay; type: functional, cell-based; details: Mammalian orthoreovirus 1, ATCC VR-214, BHK
Method in brief: (§3)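 Cells seeded in 96-well plates (BHK 5x10^4, MDBK 3x10^4 cells/well), grown overnight to confluence, infected at m.o.i. 0.01 (BHK for Reo-1, MDBK for BVDV); serial compound dilutions in maintenance medium with 0.5% inactivated FBS added after 1 h; viability by MTT after 3–4 days at 37°C; EC50 for 50% protection by linear regression.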

[24] = system: Staphylococcus aureus; test: Ratio of ciprofloxacin MIC to compound MIC for hospital methicillin-resistant Staphylococcus aureus 57/05 after 18 hrs by twofold serial microdilution method; type: functional
Method in brief: (§4)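 Ratio of MICs for ciprofloxacin and test agent, each from twofold serial broth microdilution in Mueller-Hinton broth following CLSI guidelines. DMSO stock was diluted in sterile water to 0.125–512 µg/mL, with a final inoculum of 10^5 CFU/mL.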

[25] = Cytotoxicity against human MT4 cells; type: cell-based
[26] = system: Staphylococcus aureus; test: Ratio of ciprofloxacin MIC to compound MIC for hospital methicillin-resistant Staphylococcus aureus 573/11 after 18 hrs by twofold serial microdilution method; type: functional; method in brief: as §4
[27] = Antiviral activity against Bovine viral diarrhea virus 1-NADL ATCC VR-534 infected in MDBK cells assessed as protection against virus-induced cytopathogenicity after 3 to 4 days by MTT assay; type: functional, cell-based; details: Bovine viral diarrhea virus isolates and strains, ATCC VR-534, MDBK; method in brief: as §3
[28] = system: Poliovirus 1; test: Antiviral activity against Poliovirus type 1 ATCC VR-1562 infected in African green monkey Vero 76 cells assessed as reduction of virus-plaque formation after 2 days by crystal violet staining; type: functional, organism-based; details: Enterovirus C, ATCC VR-1562, Vero, 48 h
[29] = system: Staphylococcus epidermidis; test: Ratio of ciprofloxacin MIC to compound MIC for hospital methicillin-resistant Staphylococcus epidermidis 23/04 after 18 hrs by twofold serial microdilution method; type: functional; method in brief: as §4

Structure (SMILES)	MIC [1] [µg/mL]	MIC [2] [µg/mL]	MIC [3] [µg/mL]	MIC [4] [µg/mL]	MIC [5] [µg/mL]	zone of inhibition at 400 µg/disc [6] [mm]	MIC [7] [µg/mL]	zone of inhibition at 400 µg/disc [8] [mm]	MIC [9] [µg/mL]	MIC [10] [µg/mL]	MIC [11] [µg/mL]	MIC [12] [µg/mL]	MIC [13] [µg/mL]	zone of inhibition at 400 µg/disc [14] [mm]	MIC [15] [µg/mL]	MIC [16] [µg/mL]	zone of inhibition at 400 µg/disc [17] [mm]	EC50 [18] [µM]	MIC [19] [µg/mL]	MIC [20] [µg/mL]	other results
O=C(O)c1cn(C2CC2)c2cc(N3CCNCC3)c(F)cc2c1=O [CIPROFLOXACIN]	0.25 (≈ 0.754 µM)	128 (≈ 386 µM)	64 (≈ 193 µM)	32 (≈ 96.6 µM)	4 (≈ 12.1 µM)	30	0.5 (≈ 1.51 µM)	22	128 (≈ 386 µM)	8 (≈ 24.1 µM)	0.5 (≈ 1.51 µM)	64 (≈ 193 µM)	64 (≈ 193 µM)	32	0.125 (≈ 0.377 µM)	0.25 (≈ 0.754 µM)	22	–	–	–	–
FC(F)(F)c1cccc(NC(S)=NCc2ccccc2)c1	16 (≈ 51.6 µM)	16 (≈ 51.6 µM)	16 (≈ 51.6 µM)	16 (≈ 51.6 µM)	16 (≈ 51.6 µM)	15	16 (≈ 51.6 µM)	15	8 (≈ 25.8 µM)	8 (≈ 25.8 µM)	8 (≈ 25.8 µM)	16 (≈ 51.6 µM)	16 (≈ 51.6 µM)	13	8 (≈ 25.8 µM)	32 (≈ 103 µM)	16	> 35	25 (≈ 80.6 µM)	16 (≈ 51.6 µM)	EC50 [21]: > 35 µM; EC50 [22]: > 45 µM; EC50 [23]: > 45 µM; Ratio [24]: 128; CC50 [25]: 45 µM; Ratio [26]: 128; EC50 [27]: > 40 µM; EC50 [28]: > 35 µM; Ratio [29]: 128
FC(F)(F)c1cccc(NC(S)=Nc2ccc(Cl)c(Cl)c2)c1	0.5 (≈ 1.37 µM)	1 (≈ 2.74 µM)	1 (≈ 2.74 µM)	2 (≈ 5.48 µM)	2 (≈ 5.48 µM)	13	0.5 (≈ 1.37 µM)	16	2 (≈ 5.48 µM)	1 (≈ 2.74 µM)	0.5 (≈ 1.37 µM)	1 (≈ 2.74 µM)	1 (≈ 2.74 µM)	13	1 (≈ 2.74 µM)	2 (≈ 5.48 µM)	15	> 16	100 (≈ 274 µM)	2 (≈ 5.48 µM)	EC50 [21]: > 16 µM; EC50 [22]: > 9 µM; EC50 [23]: > 9.5 µM; Ratio [24]: 128; Ratio [26]: 128; EC50 [27]: > 10 µM; EC50 [28]: > 16 µM; Ratio [29]: 128
